In ChEMBL document CHEMBL4689842, “EUbOPEN Chemogenomics Library wave 1” (2021):

System: Fibroblast
Assay: Multiplex assay against human fibroblast
Format: toxicity, cell-based
Method in brief: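 Live cells were stained at seeding with Hoechst33342, BioTracker Green Microtubule Cytoskeleton Dye, MitoTracker Red and Annexin V Alexa Fluor 680, then imaged on a CQ1 microscope at 37°C and 5% CO2 after compound addition. CellPathfinder machine-learning gating split cells into Hoechst high-intensity objects or normal cells. Normal cells were split into healthy, pyknosed or fragmented nuclei, and pyknosed cells into mitotic or apoptotic. Tubulin, mitochondrial-mass and membrane-permeability phenotypes are per cents of healthy-nucleus cells.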

[1] = 12 h, 1 µM, compound concentration 1 uM, replicate 1
[2] = 12 h, 1 µM, compound concentration 1 uM, replicate 2
[3] = 12 h, 10 µM, compound concentration 10 uM, replicate 1
[4] = 12 h, 10 µM, compound concentration 10 uM, replicate 2
[5] = 24 h, 1 µM, compound concentration 1 uM, replicate 1
[6] = 24 h, 1 µM, compound concentration 1 uM, replicate 2
[7] = 24 h, 10 µM, compound concentration 10 uM, replicate 1
[8] = 24 h, 10 µM, compound concentration 10 uM, replicate 2
[9] = 48 h, 1 µM, compound concentration 1 uM, replicate 1
[10] = 48 h, 1 µM, compound concentration 1 uM, replicate 2
[11] = 48 h, 10 µM, compound concentration 10 uM, replicate 1
[12] = 48 h, 10 µM, compound concentration 10 uM, replicate 2

CC(C)OC(=O)N1CCC(Oc2ncnc3c2cnn3-c2ccc(S(C)(=O)=O)cc2F)CC1
Population Apoptotic (%) [1]: 64% | Population Fragmented Nuclei (%) [1]: 27% | Population Healthy Nuclei (%) [1]: 50% | Population Hoechst High Intensity Objects (%) [1]: 13% | Population Membrane Permeable-Phenotype (%) [1]: 27% | Population Mitochondria Different-Phenotype (%) [1]: 0% | Population Mitotic Cells (%) [1]: 35% | Population Normal (%) [1]: 86% | Population Pyknosed Nuclei (%) [1]: 22% | Population Tubulin-Different-Phenotype (%) [1]: 24% | Total Cell Count [1]: 86 | Population Apoptotic (%) [2]: 33% | Population Fragmented Nuclei (%) [2]: 5% | Population Healthy Nuclei (%) [2]: 91% | Population Hoechst High Intensity Objects (%) [2]: 7% | Population Membrane Permeable-Phenotype (%) [2]: 4% | Population Mitochondria Different-Phenotype (%) [2]: 8% | Population Mitotic Cells (%) [2]: 66% | Population Normal (%) [2]: 92% | Population Pyknosed Nuclei (%) [2]: 3% | Population Tubulin-Different-Phenotype (%) [2]: 7% | Total Cell Count [2]: 97 | Population Apoptotic (%) [3]: 58% | Population Fragmented Nuclei (%) [3]: 21% | Population Healthy Nuclei (%) [3]: 43% | Population Hoechst High Intensity Objects (%) [3]: 10% | Population Membrane Permeable-Phenotype (%) [3]: 17% | Population Mitochondria Different-Phenotype (%) [3]: 22% | Population Mitotic Cells (%) [3]: 41% | Population Normal (%) [3]: 89% | Population Pyknosed Nuclei (%) [3]: 34% | Population Tubulin-Different-Phenotype (%) [3]: 58% | Total Cell Count [3]: 164 | Population Apoptotic (%) [4]: 18% | Population Fragmented Nuclei (%) [4]: 5% | Population Healthy Nuclei (%) [4]: 77% | Population Hoechst High Intensity Objects (%) [4]: 6% | Population Membrane Permeable-Phenotype (%) [4]: 0% | Population Mitochondria Different-Phenotype (%) [4]: 5% | Population Mitotic Cells (%) [4]: 81% | Population Normal (%) [4]: 93% | Population Pyknosed Nuclei (%) [4]: 16% | Population Tubulin-Different-Phenotype (%) [4]: 28% | Total Cell Count [4]: 72 | Population Apoptotic (%) [5]: 66% | Population Fragmented Nuclei (%) [5]: 20% | Population Healthy Nuclei (%) [5]: 58% | Population Hoechst High Intensity Objects (%) [5]: 13% | Population Membrane Permeable-Phenotype (%) [5]: 33% | Population Mitochondria Different-Phenotype (%) [5]: 4% | Population Mitotic Cells (%) [5]: 33% | Population Normal (%) [5]: 86% | Population Pyknosed Nuclei (%) [5]: 20% | Population Tubulin-Different-Phenotype (%) [5]: 45% | Total Cell Count [5]: 83 | Population Apoptotic (%) [6]: 50% | Population Fragmented Nuclei (%) [6]: 4% | Population Healthy Nuclei (%) [6]: 86% | Population Hoechst High Intensity Objects (%) [6]: 2% | Population Membrane Permeable-Phenotype (%) [6]: 5% | Population Mitotic Cells (%) [6]: 50% | Population Normal (%) [6]: 97% | Population Pyknosed Nuclei (%) [6]: 8% | Population Tubulin-Different-Phenotype (%) [6]: 9% | Total Cell Count [6]: 116 | Population Apoptotic (%) [7]: 43% | Population Fragmented Nuclei (%) [7]: 24% | Population Healthy Nuclei (%) [7]: 48% | Population Hoechst High Intensity Objects (%) [7]: 12% | Population Membrane Permeable-Phenotype (%) [7]: 30% | Population Mitochondria Different-Phenotype (%) [7]: 16% | Population Mitotic Cells (%) [7]: 56% | Population Normal (%) [7]: 87% | Population Pyknosed Nuclei (%) [7]: 27% | Population Tubulin-Different-Phenotype (%) [7]: 72% | Total Cell Count [7]: 156 | Population Apoptotic (%) [8]: 33% | Population Fragmented Nuclei (%) [8]: 5% | Population Healthy Nuclei (%) [8]: 87% | Population Hoechst High Intensity Objects (%) [8]: 2% | Population Membrane Permeable-Phenotype (%) [8]: 1% | Population Mitochondria Different-Phenotype (%) [8]: 2% | Population Mitotic Cells (%) [8]: 66% | Population Normal (%) [8]: 97% | Population Pyknosed Nuclei (%) [8]: 6% | Population Tubulin-Different-Phenotype (%) [8]: 31% | Total Cell Count [8]: 93 | Population Apoptotic (%) [9]: 77% | Population Fragmented Nuclei (%) [9]: 35% | Population Healthy Nuclei (%) [9]: 52% | Population Hoechst High Intensity Objects (%) [9]: 25% | Population Membrane Permeable-Phenotype (%) [9]: 28% | Population Mitochondria Different-Phenotype (%) [9]: 0% | Population Mitotic Cells (%) [9]: 22% | Population Normal (%) [9]: 74% | Population Pyknosed Nuclei (%) [9]: 12% | Population Tubulin-Different-Phenotype (%) [9]: 35% | Total Cell Count [9]: 99 | Population Apoptotic (%) [10]: 0% | Population Fragmented Nuclei (%) [10]: 25% | Population Healthy Nuclei (%) [10]: 74% | Population Hoechst High Intensity Objects (%) [10]: 13% | Population Membrane Permeable-Phenotype (%) [10]: 31% | Population Mitochondria Different-Phenotype (%) [10]: 2% | Population Mitotic Cells (%) [10]: 0% | Population Normal (%) [10]: 86% | Population Pyknosed Nuclei (%) [10]: 0% | Population Tubulin-Different-Phenotype (%) [10]: 44% | Total Cell Count [10]: 73 | Population Apoptotic (%) [11]: 46% | Population Fragmented Nuclei (%) [11]: 24% | Population Healthy Nuclei (%) [11]: 51% | Population Hoechst High Intensity Objects (%) [11]: 17% | Population Membrane Permeable-Phenotype (%) [11]: 29% | Population Mitochondria Different-Phenotype (%) [11]: 14% | Population Mitotic Cells (%) [11]: 53% | Population Normal (%) [11]: 82% | Population Pyknosed Nuclei (%) [11]: 23% | Population Tubulin-Different-Phenotype (%) [11]: 73% | Total Cell Count [11]: 143 | Population Apoptotic (%) [12]: 66% | Population Fragmented Nuclei (%) [12]: 22% | Population Healthy Nuclei (%) [12]: 73% | Population Hoechst High Intensity Objects (%) [12]: 7% | Population Membrane Permeable-Phenotype (%) [12]: 14% | Population Mitochondria Different-Phenotype (%) [12]: 4% | Population Mitotic Cells (%) [12]: 33% | Population Normal (%) [12]: 92% | Population Pyknosed Nuclei (%) [12]: 3% | Population Tubulin-Different-Phenotype (%) [12]: 44% | Total Cell Count [12]: 99
